This data set relates to MS2 coat protein. Description: apparent Kd, MS2 coat protein; higher = weaker binding; RNA-MaP array. The essentials:
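Designs measured on fewer than 10 clusters were excluded from the data. The rest were RNAs transcribed from sequenced DNA templates on an Illumina sequencing chip and incubated at room temperature, with or without input ligand, with fluorescently labeled MS2 coat protein at 1.5 nM to 3 μM for 0.8–1.5 h at the lowest to 10–20 min at the highest concentrations. Apparent Kd is the median of the per-cluster binding-curve fits.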

Where [1] appears, read: designed as: ON switch for flavin mononucleotide, no ligand.
Where [2] appears, read: ligand present: flavin mononucleotide, designed as: ON switch for flavin mononucleotide.
Where [3] appears, read: designed as: OFF switch for flavin mononucleotide, no ligand.
Setting [4] is: ligand present: flavin mononucleotide, designed as: OFF switch for flavin mononucleotide.

Consider “UGCCCUACAUGAGGAUCACCCAUGUACAUAACAUGAGUGCGCAGAAGGUAUGCGUUGAAGAGCCAUAAGGAUAUGCAAACCGUC”, for which the “apparent Kd” value by setting is: under setting [1], 114 nM; under setting [2], 71.1 nM.
Turning to “UCCCGACAUGAGGAUCACCCAUGUCCAUUGUCGGUCGAGAGUAAGGAUAUAGAUAAUCAGGAGAACUAGAAGGUACUGUUAGCG”, the “apparent Kd” value was 530 nM under setting [3] and 164 nM under setting [4].
Take “UCAAGCGAAGGAUAUACAUGAGGAUCACCCAUGUUGGCUAGAAUGAAAGACGGAUUAUGUAGAAGGUCGUGUGC”: the “apparent Kd” value under setting [3] was 20.3 nM and the “apparent Kd” value under setting [4] was 17.6 nM.
As for “GCUCGUUGCAUGGAUACCAGUUGAUAGGCCGCCUCCGGAUACAUGAGGAUCACCCAUGUCAACCCUUGGCAGCCACCCAAUAGGG”, the “apparent Kd” value reads like this: (designed as: OFF switch for theophylline, no ligand) 9.36 nM; (ligand present: theophylline, designed as: OFF switch for theophylline) 18.1 nM.
With “ACUAGACAUGAGGAUCACCCAUGUGAGGAUAUCUUGCUAUGCACUAUGGGCCAACGGAAGAGAAGGCACUGGGA”, the “apparent Kd” value came out at 45.7 nM under setting [3] and 93.2 nM under setting [4].
As to “AGGAACGUAGAGAAGGGAUCAAUUCGGUACAUGAGGAUCACCCAUGUGAUGGCCAAACUUCGAAAUCAGGAUAUCUCAUAAUAC”, the “apparent Kd” value came to 18.4 nM under setting [1] and 14.2 nM under setting [2].
For “ACCGGACAUGAGGAUCACCCAUGUCUUGCAUAGGUAGGAUAUGAAUCAAGGACUUGAUCAUCAGAAGGACCCAGGC”, the “apparent Kd” value under setting [1] amounted to 8.44 nM and the “apparent Kd” value under setting [2] was 7.13 nM.
In the case of “GAAAAUUCCUAGAAGGCGGAUUAUACUUGGUUGAACAUGAGGAUCACCCAUGUAUCUGGCAAACCCGAGGAUAUAGAUUUUCCA”, the “apparent Kd” value by setting is: under setting [1], 56.2 nM; under setting [2], 31.2 nM.
As for “AACAUGGAUCAAGGAUAUGCAAAGCGCUCGAUAAACAUGAGGAUCACCCAUGUGGCAGUCACAACGCAGAAGGUGACUAUAAUA”, the “apparent Kd” value under setting [1] was 29.9 nM and the “apparent Kd” value under setting [2] was determined as 19.3 nM.
For “UCCCUGCAAGGAUAUACAUGAGGAUCACCCAUGUUUACACACGAAAAUUUGGAGAUAGGUAGAAGGUGCAUUUU”, the “apparent Kd” value under setting [3] was found to be 12.6 nM and the “apparent Kd” value under setting [4] was determined as 11.8 nM.
Taken in the same sequence, the figures for “UAAGCGUUAGGAUAUACAAAACGAAGAAAGUGAUUCAGAAUACAUGAGGAUCACCCAUGUAGAAGGAACGGGUA” were 17.7 nM and 24.2 nM.
Consider “ACAGUAAAUGUGUAGGAUAUGAACUAAACCACAUGAGGAUCACCCAUGUAACGAUUGGAUGGCCUUCAGAAGGACAGGGUUAUUGC”, for which the “apparent Kd” value is, setting by setting: under setting [1], 304 nM; under setting [2], 215 nM.
Taken in the same sequence, the figures for “AUAAAACGAGUGCAGGAUAUUCCGUCGCGCACAUGAGGAUCACCCAUGUCAAUUGGGCAUCGUACGAAGAAGGGCAAAUACCAGCG” were 116 nM and 76.4 nM.
With “UCGCGCUAAGGAUAUACUAUAAGCCACAUGAGGAUCACCCAUGUUAUAUACAUGUCCUCGGUAGAAGGUAGCCGGA”, the “apparent Kd” value came out at 48.6 nM under setting [3] and 50.2 nM under setting [4].
Turning to “GCAUUACAUGAGGAUCACCCAUGUCUAGAUACCAGAUUUGUUUGAAUCCCUUGGCAGCUAGUGGACCACCGUACACGACAUACUA”, the “apparent Kd” value (designed as: ON switch for theophylline, no ligand) was found to be 45.1 nM and the “apparent Kd” value (ligand present: theophylline, designed as: ON switch for theophylline) turned out to be 24.9 nM.
On to “CCGUGGCAUCAACAGGAUAUGCUAUCAAAGACAUGAGGAUCACCCAUGUGGGUAUAUUACUUCCGGCAGAAGGGUUUAAGGGUUAC”, for which the “apparent Kd” value was 36.6 nM under setting [1] and 28.9 nM under setting [2].
Taken in the same sequence, the figures for “AAACCAUCAAACACAUGAGGAUCACCCAUGUCUAAAGAAAUGUAGGAUAUGUAAUACCUAGUCAAACAGAAGGACAUUCAAGAU” were 9.39 nM and 8.35 nM.
On to “UGUUGCAGCCACAUGAGGAUCACCCAUGUGCUCAGGAUCGUUGAGGAUAUCGAGGUAGGGUCAGCCGAGAAGGCAAGGGUCGCG”, for which the “apparent Kd” value reads like this: under setting [1], 10.5 nM; under setting [2], 8.64 nM.
In the case of “CAAAUAUAGUCAGGAUAUGUUCGAAAGGGUGCACAUGAGGAUCACCCAUGUCAUAAGACACUAGCACAGAAGGGACCCGAGAGA”, the “apparent Kd” value was determined as 149 nM under setting [3] and 141 nM under setting [4].
For the sequence “CCUGUAGACCCGACAUGAGGAUCACCCAUGUGUAGUUAUGGUAGAAGGUCGUACUGAACACACUCGAAGGAUAUACCCUUAUAC”, the “apparent Kd” value is 13.9 nM under setting [1] and 13.3 nM under setting [2].

One may read the apparent Kd as the concentration giving half-maximal binding under the conditions of the assay.

(Values after the EternaBench riboswitch data.)
